The text below walks through data of ChEMBL document CHEMBL4387702, “Design and synthesis novel di-carbonyl analogs of curcumin (DACs) act as potent anti-inflammatory agents against LPS-induced acute lung injury (ALI)” (Eur J Med Chem, 2019).

Activity calls are given as the source filed them. The rule behind the calls is not given here.

Data set [1] relates to RAW264.7. The data set is described as follows: Inhibition of MAPK/NFkappaB in ICR mouse RAW264.7 cells assessed as reduction in LPS-induced IL6 production at 10 uM pretreated for 0.5 hrs followed by LPS challenge and measured after 24 hrs by ELISA relative to control. The class given is cell-based.
The test system of data set [2] is RAW264.7. The data set is described as follows: Cytotoxicity against ICR mouse RAW264.7 cells assessed as effect on cell proliferation at 10 uM after 24 hrs by MTT assay. The class given is cell-based. The settings on record: raw264.7, 24 h.
The nature of data set [3]: Stability in pH 7.4 phosphate buffer assessed as compound decomposition measured up to 25 mins by UV-Vis spectroscopy. The class given is physicochemical. Conditions: pH 7.4, 25 min. In a few lines:
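Compound stability was followed by recording UV-visible absorption spectra in phosphate buffer at pH 7.4.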

The test system of data set [4] is RAW264.7. The data set is described as follows: Inhibition of LPS-induced ERK phosphorylation in ICR mouse RAW264.7 cells at 10 uM preincubated for 0.5 hrs followed by LPS challenge and measured after 30 mins by immunoblotting analysis. The class given is cell-based. An outline of the steps:
(§1)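 RAW 264.7 cells were pretreated with compound for 0.5 h and then stimulated with LPS for 30 min. Lysates were resolved on 10% or 12% SDS-PAGE and transferred to nitrocellulose. Membranes were blocked in TBS (pH 7.6) with 0.05% Tween 20 and 5% milk. Blots were probed for p-p38, p38, p-ERK, ERK, IκBα and GAPDH, detected with HRP secondaries and ECL.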

The test system of data set [5] is RAW264.7. As to the kind of experiment: Inhibition of NFkappaB/MAPK signaling in LPS-induced mouse RAW264.7 cells assessed as down regulation of IkappaB expression at 10 uM preincubated for 0.5 hrs followed by LPS-challenge and measured after 30 mins by immunoblotting analysis. The class given is cell-based. An outline of the steps: as §1
The target in data set [6] is Transcription factor p65 (Mus musculus) (UniProt Q04207). As to the kind of experiment: Inhibition of LPS-induced NFkappaB p65 nuclear translocation in ICR mouse RAW264.7 cells preincubated for 0.5 hrs followed by LPS challenge and measured after 40 mins by DAPI staining-based immunofluorescence microscopic analysis. The class given is cell-based. An outline of the steps: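 RAW 264.7 cells were pretreated with compound for 0.5 h, then given LPS for 40 min (methods) or 45 min (legend). Cells were fixed with 4% paraformaldehyde and permeabilized in methanol. Anti-p65 (1:200) was applied overnight at 4 °C, then PE-conjugated secondary (1:200) for 2 h. Nuclei were stained with DAPI and cells viewed by fluorescence microscopy.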

Data set [7] is described as follows: Inhibition of MAPK/NFkappaB in ICR mouse RAW264.7 cells assessed as reduction in LPS-induced IL6 production pretreated for 0.5 hrs followed by LPS challenge and measured after 24 hrs by ELISA. The format is cell-based.
Data set [8] has as its system RAW264.7. The data set is described as follows: Inhibition of MAPK/NFkappaB signaling in ICR mouse RAW264.7 cells assessed as reduction in LPS-induced IL1beta mRNA expression pretreated for 0.5 hrs followed by LPS challenge and measured after 40 mins by TRIZOL reagent-based RT-qPCR analysis. The format is cell-based. In a few lines: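 RAW 264.7 cells were pretreated with compound for 0.5 h and then activated with LPS. Values were normalized to actin and expressed relative to the LPS group.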

The test system of data set [9] is Mus musculus. The data set is described as follows: Antiinflammatory activity in C57BL/6 mouse model of LPS-induced acute lung injury assessed as reduction in neutrophil count in BALF at 10 mg/kg, ip administered daily for one week prior to LPS challenge and measured after 6 hrs. The format is functional, organism-based. In a few lines: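 C57BL/6 mice (eight per group) received 10 mg/kg i.p. daily for one week; vehicle was 0.9% saline. They were then challenged with intratracheal LPS at 5 mg/kg and sacrificed 6 h later. Endpoints were lung wet/dry weight ratio and total and neutrophil cell counts in BALF, reported as mean ± SEM, n = 6.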

For data set [10], the system named is Mus musculus. The data set is described as follows: Antiinflammatory activity in C57BL/6 mouse model of LPS-induced acute lung injury assessed as reduction of pathological lesions in lung tissue at 10 mg/kg, ip administered daily for one week prior to LPS challenge and measured after 6 hrs by hematoxylin and eosin staining-based light microscopic analysis. The format is functional, organism-based. An outline of the steps: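 Lungs were taken 6 h after intratracheal LPS (5 mg/kg) from C57BL/6 mice pretreated at 10 mg/kg i.p. daily for one week. Tissue was fixed, embedded in paraffin, sectioned at 5 µm and stained with H&E. Injury features examined were edema, congestion, septal thickening, infiltration and tissue destruction, assessed by light microscopy.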

In data set [11] the test system is Mus musculus. As to the kind of experiment: Antiinflammatory activity in C57BL/6 mouse model of LPS-induced acute lung injury assessed as reduction of F4/80 macrophage level in lung tissue at 10 mg/kg, ip administered daily for one week prior to LPS challenge measured after 6 hrs by hematoxylin staining-based immunohistochemistry method. The format is functional, organism-based. In a few lines: (§2)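 Lungs came from C57BL/6 mice dosed at 10 mg/kg i.p. daily for one week, then given intratracheal LPS 5 mg/kg and harvested at 6 h. Tissue was paraffin-embedded and cut into 5 µm sections. Antigen retrieval used microwaving in 0.01 mol/L citrate (pH 6.0), then 3% H2O2 in methanol for 30 min. Sections took LY-6G or F4/80 primary antibody overnight at 4 °C, secondary at 1:200, DAB development and hematoxylin counterstain.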

For data set [12], the system named is Mus musculus. The data set is described as follows: Antiinflammatory activity in C57BL/6 mouse model of LPS-induced acute lung injury assessed as reduction of LY-6G neutrophil level in lung tissue at 10 mg/kg, ip administered daily for one week prior to LPS challenge and measured after 6 hrs by hematoxylin staining-based immunohistochemistry method. The format is functional, organism-based. In a few lines:
as §2

For data set [13], the system named is Mus musculus. The data set is described as follows: Antiinflammatory activity in C57BL/6 mouse model of LPS-induced acute lung injury assessed as reduction in TNF-alpha production in serum at 10 mg/kg, ip administered daily for one week prior to LPS challenge and measured after 6 hrs by ELISA. The format is functional, organism-based. In a few lines: (§3)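 In C57BL/6 mice (eight per group), compound was dosed at 10 mg/kg i.p. once daily for a week, with a 0.9% saline vehicle control. LPS 5 mg/kg was given intratracheally and animals were euthanized with chloral hydrate after 6 h. TNF-α and IL-6 in serum and BALF were measured by ELISA. Data are mean ± SEM, n = 6.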

The test system of data set [14] is Mus musculus. The data set is described as follows: Antiinflammatory activity in C57BL/6 mouse model of LPS-induced acute lung injury assessed as reduction in TNF-alpha production in BALF at 10 mg/kg, ip administered daily for one week prior to LPS challenge and measured after 6 hrs by ELISA. The format is functional, organism-based. In a few lines: as §3
The test system of data set [15] is Mus musculus. As to the kind of experiment: Antiinflammatory activity in C57BL/6 mouse model of LPS-induced acute lung injury assessed as reduction in TNF-alpha mRNA expression in lung tissue at 10 mg/kg, ip administered daily for one week prior to LPS challenge and measured after 6 hrs by TRIZOL reagent-based RT-qPCR analysis. The class given is functional, organism-based. An outline of the steps: (§4)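 Mouse ALI model with eight C57BL/6 mice per group. Compound was given at 10 mg/kg i.p. daily for one week; controls received 0.9% saline. LPS was instilled intratracheally at 5 mg/kg. Mice were euthanized with chloral hydrate 6 h later and lungs collected. Lung mRNA for each target was quantified by real-time qPCR.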

Data set [16] has as its system Mus musculus. The data set is described as follows: Antiinflammatory activity in C57BL/6 mouse model of LPS-induced acute lung injury assessed as reduction in IL-6 mRNA expression in lung tissue at 10 mg/kg, ip administered daily for one week prior to LPS challenge and measured after 6 hrs by TRIZOL reagent-based RT-qPCR analysis. The class given is functional, organism-based. In a few lines: as §4

Data set [17] concerns Mus musculus. The data set is described as follows: Antiinflammatory activity in C57BL/6 mouse model of LPS-induced acute lung injury assessed as reduction in ICAM1 mRNA expression in lung tissue at 10 mg/kg, ip administered daily for one week prior to LPS challenge and measured after 6 hrs by TRIZOL reagent-based RT-qPCR analysis. The format is functional, organism-based. An outline of the steps: as §4

Sequence of Transcription factor p65 (Mus musculus) (Q04207 whole entry): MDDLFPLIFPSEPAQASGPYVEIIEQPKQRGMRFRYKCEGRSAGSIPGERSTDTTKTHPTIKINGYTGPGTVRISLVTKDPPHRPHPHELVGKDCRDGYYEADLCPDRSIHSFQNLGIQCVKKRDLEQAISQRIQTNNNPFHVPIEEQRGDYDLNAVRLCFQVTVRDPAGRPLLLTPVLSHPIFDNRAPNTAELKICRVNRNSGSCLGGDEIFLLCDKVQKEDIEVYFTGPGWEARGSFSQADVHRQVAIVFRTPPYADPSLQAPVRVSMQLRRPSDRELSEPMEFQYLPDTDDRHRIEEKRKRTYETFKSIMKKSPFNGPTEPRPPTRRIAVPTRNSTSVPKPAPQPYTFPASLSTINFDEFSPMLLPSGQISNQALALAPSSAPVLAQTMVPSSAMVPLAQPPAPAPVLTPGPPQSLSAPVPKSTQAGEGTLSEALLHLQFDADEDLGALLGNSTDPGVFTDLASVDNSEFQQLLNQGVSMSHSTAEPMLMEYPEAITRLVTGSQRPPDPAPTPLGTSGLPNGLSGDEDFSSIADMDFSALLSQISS

With `COc1cc(/C=C/C(=O)N2CCC/C(=C\c3cc(OC)c(OC)c(OC)c3)C2=O)ccc1O`, the inhibition in the data set with RAW264.7 [1] was in the range of 99.3 to 99.7%. In addition, the Activity entry in the data set on RAW264.7 [2] is “Non-Toxic”. In addition, in data set [3], the Stability result is “Stable”. In addition, the inhibition entry (in the data set with RAW264.7 [4]; in the data set on RAW264.7 [5]; in data set [6]; with RAW264.7 [8]) was “Active” throughout. In data set [7], the half-inhibitory concentration (IC50) was 3.68 µM. The result in the data set on Mus musculus [9], with Mus musculus [10], in the data set on Mus musculus [11], in the data set on Mus musculus [12], in the data set on Mus musculus [13] and in the data set with Mus musculus [14] was Active. Also, the result with Mus musculus [15], in the data set on Mus musculus [16] and in the data set on Mus musculus [17] was Active.
Consider `COc1cc(/C=C/C(=O)N2CCC/C(=C\c3cc(OC)c(OC)c(OC)c3)C2=O)ccc1OC(C)=O`, for which the inhibition in the data set on RAW264.7 [1] lay within 99.3 to 99.7%. For the same molecule, the Activity entry in the data set on RAW264.7 [2] is on record as “Non-Toxic”. The Stability entry in [3] is recorded as “Stable”. The inhibition entry (with RAW264.7 [4]; with RAW264.7 [5]; in data set [6]; in the data set with RAW264.7 [8]) was “Active” in each case. The IC50 in [7] is 2.4 µM. Besides, the outcome in the data set on Mus musculus [9], with Mus musculus [10], in the data set with Mus musculus [11], in the data set on Mus musculus [12], in the data set with Mus musculus [13] and in the data set with Mus musculus [14] was Active. Also, the outcome with Mus musculus [15], in the data set on Mus musculus [16] and in the data set with Mus musculus [17] was Active.
